Source: PubChem BioAssay (several laboratories)
mHtt clearance = mutant huntingtin protein clearance | HeLa Exon1htt(103Q)mCFP, aggregate imaging; zero = plate's median compound well | inhibition, % at 1.5 µM | 0.42% of 47,000 active | AID 853;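 active means inhibition of aggregate fluorescence above about 70%, also judged a hit by eye on the cell image, limit read from the data, passing the limit was not always enough; inconclusive means no rule stated for this call; inactive means not judged a hit on image review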;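 further: cells exposed to compound for three days before fixation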
D1 allo mod = allosteric modulators of human D1 dopamine receptor. B-score at 10 µM. P21728. 5.9% of 58,000 active. HEK293 D1, CRE-luciferase, dopamine EC30 potentiation; actives deviate in either direction. AID 641;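 active means luminescence count or its row- and column-corrected plate score outside the 99.7% band of the plate's sample wells, on either side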
RORA act = RORA (human) activation. P35398. CHO-K1 Gal4-RORA LBD luciferase reporter, luminescence; percent increase over mock-subtracted basal signal. activation, % at 10 µM. 1.5% of 65,000 active. AID 560;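 active means activation above the mean of all tested compounds plus 3 SD, cut at about 49% in these data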;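 further: 0% = DMSO-treated RORA cells and 100% = added signal equal to DMSO minus mock-transfected cells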
Target sequence (P35398 whole entry, looked up, the tested form may be a part): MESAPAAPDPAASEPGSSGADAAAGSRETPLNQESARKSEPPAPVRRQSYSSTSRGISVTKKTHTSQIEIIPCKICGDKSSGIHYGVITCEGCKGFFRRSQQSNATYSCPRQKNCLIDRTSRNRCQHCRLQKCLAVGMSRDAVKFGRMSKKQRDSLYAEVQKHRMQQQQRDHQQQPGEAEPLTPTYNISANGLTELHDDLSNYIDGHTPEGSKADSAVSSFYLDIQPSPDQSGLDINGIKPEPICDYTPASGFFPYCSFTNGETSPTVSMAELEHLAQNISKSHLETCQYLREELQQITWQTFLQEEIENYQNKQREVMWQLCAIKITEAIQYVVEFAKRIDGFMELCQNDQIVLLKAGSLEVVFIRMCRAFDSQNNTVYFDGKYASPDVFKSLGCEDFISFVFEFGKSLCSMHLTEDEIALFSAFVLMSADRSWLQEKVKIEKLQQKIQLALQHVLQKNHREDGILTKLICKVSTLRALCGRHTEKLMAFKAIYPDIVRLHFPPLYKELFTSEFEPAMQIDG
SF1 activator = SF-1 (human) activation; 1.9% of 65,000 active; AID 522; activation, % at 10 µM; Q13285; CHO-K1 Gal4-SF-1 LBD luciferase reporter; % increase over DMSO SF-1-specific signal;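 active means activation above the mean activation of all tested compounds plus 3 SD, cut at about 50% in these data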
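Test system: transient Gal4-SF-1 LBD reporter, CHO-K1; Amount: 4,000 CHO-K1 cells per well; Doses: 10 µM only; Timing: compound exposure 20 h at 37 °C; Signal: luciferase light emission; Read-out basis: percent activation relative to DMSO median and mock-transfected background; Control set: DMSO negative control and −SF1 background wells; Replicates: one test per compound.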
M1 antag = M1 muscarinic receptor (rat) antagonism | 3.4% of 64,000 active | CHO-M1 cells, Fluo-4 calcium, ACh EC80 antagonist mode; hits give low values | P08482 | B-score at 10 µM | AID 628;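 active means calcium fluorescence response, raw or row-and-column corrected B-score, differing from the plate sample mean either way at a set confidence level, mostly lower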
M1 agonist = M1 muscarinic receptor agonism | CHO-M1 cells, Fluo-4 calcium fluorescence, agonist mode; hits give high values | B-score at 10 µM | 3% of 64,000 active;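 active means fluorescence rise, raw or as B-score row- and column-corrected plate score, outside the 99.7% band of its plate's samples, either direction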
M1 ag confirm = rat M1 muscarinic agonism, confirmation. 19% of 1,700 active. fluorescence change (max-min) at 10 µM. shares compounds with M1 agonist. CHO-M1 cells, Fluo-4 calcium fluorescence, agonist mode; actives lie on both sides;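 active means fluorescence change differs from the solvent-only DMSO control mean at a set confidence level in both duplicate runs; inconclusive means differs from solvent-only control mean in just one of two runs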;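 further: an EC20 dose of acetylcholine follows compound addition during the same imaging run; raw fluorescence intensity difference in instrument units with no normalization to controls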
M4 agonist ctr = counter-screen for M1 agonists: activity at rat M4 receptor; shares compounds with M1 agonist; AID 1741; CHO M4/Gqi5 cells, Fluo-4 calcium fluorescence, agonist mode; actives lie on both sides; fluorescence change (max-min) at 10 µM; 9% of 1,700 active;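 active means fluorescence change differing from the plate's solvent-only control wells at 99.7% confidence in both duplicates, whether higher or lower; inconclusive means differs from solvent controls in only one of two duplicates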
Starred values were filed as active, the others as inactive. Rows were chosen to be rich in hits. Some 11% of all compounds tested hit in one or more screens of this group.

For CN(C)c1nc(SCCOC(=O)COc2ccc(Cl)cc2Cl)nc(N(C)C)n1 the results were D1 allo mod 1.2, RORA act -23, SF1 activator 4, M1 antag -1.2, M1 agonist 2*, M1 ag confirm 11 and M4 agonist ctr inconclusive.
Cc1ccnc(NC(=O)CCC(=O)N(CC(=O)NC2CCCCC2)Cc2ccc3c(c2)OCO3)c1 was read as D1 allo mod 0.046, RORA act -26, SF1 activator 9, M1 antag -0.019 and M1 agonist -0.29.
For O=C(Nc1ccccc1)c1ccccc1OCC(O)CN1C(=O)c2ccccc2S1(=O)=O (configuration not stated) the results were mHtt clearance 40, D1 allo mod -1.7, RORA act 1, SF1 activator 7, M1 antag -1.9, M1 agonist 6.1*, M1 ag confirm -20 and M4 agonist ctr inconclusive.
Cc1cc(F)ccc1S(=O)(=O)Nc1ccccc1C(=O)Nc1ccc2[nH]c(=O)[nH]c2c1 was read as RORA act -13, SF1 activator -9, M1 antag 0.041 and M1 agonist 0.2.
CCc1c(-c2ccccc2)nc2nc(C)c(C)nn12 was read as mHtt clearance -111, D1 allo mod -0.0036, RORA act -16, SF1 activator 1, M1 antag 0.24, M1 agonist 46*, M1 ag confirm 237* and M4 agonist ctr 219*.
For COc1ccc(S(=O)(=O)Nc2cc(C)c(O)cc2C(C)C)cc1 the results were mHtt clearance -37, D1 allo mod -1.3, RORA act -3, SF1 activator -6, M1 antag 0.35, M1 agonist 4.7*, M1 ag confirm -11 and M4 agonist ctr -48.
`CC(=O)OCC1OC(n2ccc(=O)[nH]c2=O)C(O)C1O` (configuration not stated) gave D1 allo mod 0.51, RORA act 10, SF1 activator -2, M1 antag -0.2 and M1 agonist 0.15.
`COc1ccccc1-c1nc(-c2ccccn2)no1` gave D1 allo mod -7.4*, RORA act -50, SF1 activator -32, M1 antag -0.063 and M1 agonist -0.076.
`O=c1oc2c3c4c(cc2c2c1CCC2)OCCN4CCC3` gave mHtt clearance -47, D1 allo mod 1.3, RORA act 0, SF1 activator -21, M1 antag -1.4, M1 agonist 24*, M1 ag confirm 111* and M4 agonist ctr 93.
`CCc1cc2c(=O)c(-c3nc4ccccc4n3C)coc2c(CN2CCOCC2)c1O` gave D1 allo mod -0.23, RORA act -14, SF1 activator 10, M1 antag -0.63 and M1 agonist 0.15.
Screening COc1cccc(-c2ccc(-c3noc(-c4ccccc4F)n3)c(OC)n2)c1 returned mHtt clearance -3, D1 allo mod 1.4, RORA act 14, SF1 activator -11, M1 antag 0, M1 agonist 15*, M1 ag confirm 16 and M4 agonist ctr -46.
COc1ccc(-c2nnc(SCc3cc(C)ccc3C)n2N)cc1 was read as mHtt clearance -55.
For CC(C)n1nc(C(=O)OCC(=O)N(C)C2CCS(=O)(=O)C2)c2ccccc2c1=O (configuration not stated) the results were mHtt clearance -90, D1 allo mod 0.23, RORA act -26, SF1 activator 7, M1 antag 1, M1 agonist 10*, M1 ag confirm -11 and M4 agonist ctr -39.
`CCC1CCCCN1C(=O)CSc1nnc(-c2cccc(Cl)c2)o1` (configuration not stated) gave D1 allo mod -0.21, RORA act 25, SF1 activator 24, M1 antag 0.23, M1 agonist 2.5*, M1 ag confirm -12 and M4 agonist ctr -23.
`CCn1c(=O)cc(SCC(=O)N2CCN(c3ccccn3)CC2)c2ccccc21` gave RORA act -13, SF1 activator -5, M1 antag -1.9, M1 agonist 5.9*, M1 ag confirm -29* and M4 agonist ctr -38.
Screening CCOC(=O)c1ccc(NC(=O)CSc2nc(C)cc(=O)[nH]2)cc1 returned mHtt clearance -7, D1 allo mod 0.53, RORA act -14, SF1 activator 5, M1 antag 0.24 and M1 agonist 0.2.
COc1c(C)cccc1C(=O)Nc1cc(-c2nn3c(C)nnc3s2)ccc1C was read as mHtt clearance -46, D1 allo mod -0.25, RORA act -16, SF1 activator -25, M1 antag -1.2 and M1 agonist 1.5.
Screening CC1(C)CC(=O)c2cnc(NC(=O)CSc3nc4ccccc4o3)nc2C1 returned mHtt clearance -70, D1 allo mod -0.0083, RORA act 4, SF1 activator 7, M1 antag 1 and M1 agonist -0.97.
CCCc1cc(Nc2ccccc2OCC)n2ncnc2n1 was read as mHtt clearance -2.
O=C(Cn1ccc2ccccc2c1=O)NCCC(=O)N1CCN(C2CCCCC2)CC1 was read as mHtt clearance 48, D1 allo mod -0.88, RORA act -15, SF1 activator 4, M1 antag -0.86, M1 agonist 17*, M1 ag confirm -1.5 and M4 agonist ctr -25.
For O=C(c1ccccc1)N(Cc1ccc2c(c1)OCO2)Cc1nc2ccccc2c(=O)[nH]1 the results were D1 allo mod 0.47, RORA act -14, SF1 activator -5, M1 antag -0.27, M1 agonist 2.7*, M1 ag confirm inconclusive and M4 agonist ctr -83.
COc1ccc(C2=NOC(C(=O)N3CCN(c4ccccc4OC)CC3)C2)cc1 (configuration not stated) was read as D1 allo mod -3.5*, RORA act -14, SF1 activator 18, M1 antag -1.4, M1 agonist 2.6*, M1 ag confirm -15 and M4 agonist ctr inconclusive.
`O=C(CSc1nnc2c(n1)[nH]c1ccccc12)OCc1ccccc1` gave mHtt clearance 66.
`CCN(CC)S(=O)(=O)c1ccc2oc(SCC3CN=C(c4ccc(OC)cc4)S3)nc2c1` (configuration not stated) gave mHtt clearance 4, D1 allo mod -1.2, RORA act -9, SF1 activator -40, M1 antag -0.81, M1 agonist 8.1*, M1 ag confirm -32* and M4 agonist ctr inconclusive.
`Clc1ccc2c(c1)CNc1c(ncnc1N1CCOCC1)O2` gave mHtt clearance -54, D1 allo mod -0.64, RORA act -8, SF1 activator -1, M1 antag -2*, M1 agonist 2.7*, M1 ag confirm inconclusive and M4 agonist ctr -74.
Cc1ccc(-c2noc(-c3cccs3)n2)cc1 was read as D1 allo mod -1.9, RORA act 38, SF1 activator 26, M1 antag -0.4 and M1 agonist -0.27.
